Hits are enriched below; roughly 2.6% of the tested compounds scored in any of these assays.
PolyA inh: inhibitors of polyadenylation in S. cerevisiae; S. cerevisiae SKY197-pL101 polyadenylation reporter, beta-gal luminescence; efflux-impaired pdr1/pdr3 knockout yeast; score 100 = 6 SD above DMSO; activity score, % at 12 µM; 300,000 compounds, 0.02% hits; AID 1875;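 active = lowest replicate activity score at least 50, where 100 means six control SD above control mean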;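 also: yeast exposed to compound for 9 h at 30 °C; higher score means more reporter readthrough which indicates perturbed polyadenylation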
proCasp7 act: counter-screen: procaspase-7 (human) activation; P55210; recombinant procaspase-7, Ac-DEVD-pNA absorbance 405 nm; D23A/D198A/D206A triple mutant, cannot self-cleave; scale: DMSO 0, 5 µM enzyme 100; activation, % at 8.5 µM; 330,000 compounds, 0.093% hits; AID 463210;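 active = percent activation above the screen-wide mean plus 3 SD, cut at about 25% in these data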
Target sequence (P55210 whole entry D23A/D198A/D206A): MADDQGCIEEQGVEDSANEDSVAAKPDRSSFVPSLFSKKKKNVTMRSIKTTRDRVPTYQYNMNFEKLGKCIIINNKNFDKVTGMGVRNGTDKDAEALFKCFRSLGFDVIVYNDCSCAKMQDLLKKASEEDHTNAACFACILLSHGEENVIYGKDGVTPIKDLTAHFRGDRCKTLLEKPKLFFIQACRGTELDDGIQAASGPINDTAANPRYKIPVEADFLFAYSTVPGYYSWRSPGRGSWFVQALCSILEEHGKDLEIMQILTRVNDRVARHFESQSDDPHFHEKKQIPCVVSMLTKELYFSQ
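signal = Epi-absorbance of released pNA at 405 nm, two timepoints | assay system = Uncleavable procaspase-7 mutant enzyme | reagent = Ac-DEVD-pNA substrate, 400 µM as added | times = 1 h enzyme–compound preincubation and 2 h substrate reaction, both 25 °C | benchmarks = low DMSO alone, high DMSO plus 5 µM PC-7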
AHR act: activators of human aryl hydrocarbon receptor. P35869. AHR-responsive luciferase reporter cells, luminescence. activation, % at 5 µM. 320,000 compounds, 2.5% hits. AID 2796; in the data active = activation above about 47%;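 also: 0% = vehicle wells and 100% = reference agonist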
proCasp3 act: activates human procaspase-3 | P42574 | recombinant procaspase-3 D3A, Ac-DEVD-pNA absorbance 405 nm | activation, % at 8.5 µM | 330,000 compounds, 0.11% hits;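 active = activation above the mean of all tested compounds plus 3 SD, cut at about 21% in these data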;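 also: 0% = DMSO alone and 100% = DMSO wells spiked with extra 5 µM PC-3 D3A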
Target sequence (P42574 whole entry D9A/D28A/D175A): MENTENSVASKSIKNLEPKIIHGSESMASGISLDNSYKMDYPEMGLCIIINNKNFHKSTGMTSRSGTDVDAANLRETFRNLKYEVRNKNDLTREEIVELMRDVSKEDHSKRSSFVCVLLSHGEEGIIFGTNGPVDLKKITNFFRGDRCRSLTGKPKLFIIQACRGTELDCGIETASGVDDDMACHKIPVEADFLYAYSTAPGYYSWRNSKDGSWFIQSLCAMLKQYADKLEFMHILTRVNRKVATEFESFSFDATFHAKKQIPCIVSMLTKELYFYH
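Evaluation: percent activation relative to control range; Material: Procaspase-3 D3A mutant, all three cleavage aspartates alanine; Compound: single dose, 8.5 µM nominal compound, 0.8% DMSO; Replication: one well per compound; Signal: absorbance at 405 nm, 0 and 120 min; Schedule: 1 h preincubation plus 2 h reaction at 25 °C.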
* hit, by the source's call.

O=C(COC(=O)CNC(=O)c1ccc(Cl)cc1Cl)Nc1cccc(S(=O)(=O)N2CCCC2)c1 was read as PolyA inh -5, proCasp7 act 14, AHR act -1 and proCasp3 act 1.
Screening O=C(NC1CCc2ccccc21)c1cc(COc2cncc(Cl)c2)on1 (stereo not drawn) returned PolyA inh -18, proCasp7 act 9, AHR act 55* and proCasp3 act 0.
Nc1nc2c(nc(SCc3ccccc3Br)n2[C@@H]2O[C@H](CO)[C@@H](O)[C@H]2O)c(=O)[nH]1 was read as PolyA inh -8.
`CCc1cc2c3c(c(=O)oc2cc1OCC(=O)OC)CCCC3` gave PolyA inh 2, proCasp7 act 1, AHR act -1 and proCasp3 act 8.
COC(=O)c1[nH]c2ccc(C)cc2c1NC(=O)C1=COCCO1 was read as PolyA inh 0, proCasp7 act 9, AHR act 68* and proCasp3 act 4.
`O=C(Cn1nnc(-c2ccccc2NC(=O)c2ccccc2F)n1)NCc1ccco1` gave PolyA inh -4, proCasp7 act 5, AHR act 0 and proCasp3 act -2.
Screening COc1ccc(OC)c(/C=N/NC(=O)CCCC(=O)Nc2cccc(Br)c2)c1 returned PolyA inh 2, proCasp7 act 5, AHR act 70* and proCasp3 act -7.
Screening COc1ccc(OC)c(/C=C2\NC(=O)NC2=O)c1 returned PolyA inh 13, proCasp7 act -6, AHR act 2 and proCasp3 act -6.
O=C1/C(=C\c2cccnc2)Sc2ccccc21 was read as PolyA inh 3, proCasp7 act -10, AHR act 53* and proCasp3 act -6.
For COc1ccccc1NC(=O)c1nn(C)cc1Br the results were PolyA inh -5, proCasp7 act -2, AHR act 61* and proCasp3 act -4.
Screening CCn1cc(Br)c(C(=O)Nc2ccc(Cl)c(Cl)c2)n1 returned PolyA inh -6, proCasp7 act 7, AHR act 77* and proCasp3 act -1.
Cc1ccc(N(CC(=O)Nc2ccc(-c3nc4ccc(C)cc4s3)cc2)S(C)(=O)=O)cc1 was read as PolyA inh -16, proCasp7 act 0, AHR act 11 and proCasp3 act -20.
Screening COc1cc(CN2CCCC(N3CCN(c4ccccc4C)CC3)C2)ccc1O (stereo not drawn) returned PolyA inh 3, proCasp7 act -7, AHR act 5 and proCasp3 act -1.
CCOc1ccccc1-c1nc(C(N)=O)c2[nH]c(=O)n(-c3ccc(F)cc3)c2n1 was read as PolyA inh -16, proCasp7 act -14, AHR act 72* and proCasp3 act -2.
For Cc1cc(Nc2ccc(C)c(Br)c2)n2nc(C)nc2n1 the results were PolyA inh 1, proCasp7 act 4, AHR act 61* and proCasp3 act -3.
Cc1c(/C=N\NC(=O)c2c[nH]c3ccccc23)cnn1C was read as PolyA inh -5, proCasp7 act -2, AHR act 76* and proCasp3 act 7.
`Cc1nc(Nc2ccc(Cl)cc2)c2oc3ccccc3c2n1` gave PolyA inh -31, proCasp7 act 9, AHR act 78* and proCasp3 act 6.
Cc1cccc(N(C(=O)c2snc(C(N)=O)c2N)C(C(=O)NCC2CCCO2)c2c[nH]c3ccccc23)c1 (stereo not drawn) was read as PolyA inh -5, proCasp7 act -1, AHR act 9 and proCasp3 act -1.
`O=C(Nc1ccc2c(c1)OCO2)c1ccc(=O)[nH]n1` gave PolyA inh 6, proCasp7 act -3, AHR act 78* and proCasp3 act -1.
`O=c1c2cc(Br)ccc2nc2n1CCCCC2` gave PolyA inh 10, proCasp7 act 3, AHR act -5 and proCasp3 act 4.
`CCSc1nnc(NC(=O)c2cccc3ccccc23)s1` gave PolyA inh 18, proCasp7 act 1, AHR act 52* and proCasp3 act 0.
For S=C(Nc1ccc(Cl)cc1Cl)NC1CCCCC1 the results were PolyA inh 13, proCasp7 act 13, AHR act 4 and proCasp3 act -2.
O=C(N/N=C/c1c[nH]c2ccccc12)c1ccccc1Cl was read as PolyA inh 1.
For O=C(COC(=O)c1nc(Cl)ccc1Cl)Nc1ccc(Cl)cn1 the results were proCasp7 act 1, AHR act 43 and proCasp3 act -2.
Cc1ccsc1/C=N/N=C1\C(=O)Nc2ccccc21 was read as PolyA inh -24, proCasp7 act 16, AHR act 70* and proCasp3 act -8.
For COc1cccc(S(=O)(=O)Nc2ccc3c(c2)OCCO3)c1 the results were PolyA inh -6.
For O=C(c1ccccc1)n1ccn(-c2ccccc2)c1=S the results were PolyA inh -5, proCasp7 act 8, AHR act 51* and proCasp3 act 8.
Screening COC(=O)N/N=C(\CCC(=O)O)c1cccs1 returned PolyA inh -3, proCasp7 act 6, AHR act 8 and proCasp3 act 2.
Screening CN(C)c1ccc(NC(=O)CCn2c(=S)oc3ccccc32)cc1 returned PolyA inh -5, proCasp7 act -16, AHR act 59* and proCasp3 act -5.
`COc1ccc(/C=N/Nc2ncnc3c2[nH]c2ccc(C)cc23)c(OC)c1OC` gave PolyA inh -7, proCasp7 act -5, AHR act 63* and proCasp3 act -2.
`C/C(=N\NC(=O)C1CC1c1ccccc1)c1ccc(C)s1` (stereo not drawn) gave PolyA inh -21, proCasp7 act -2, AHR act 75* and proCasp3 act -3.
Screening CC1CCc2c(sc(Nc3nc4c(F)cccc4s3)c2C(N)=O)C1 (stereo not drawn) returned PolyA inh -1, proCasp7 act -41, AHR act 56* and proCasp3 act -19.
CCC(C)n1c(OC)nc2c1c(=O)n(C)c(=O)n2C (stereo not drawn) was read as PolyA inh 9, proCasp7 act 5, AHR act 0 and proCasp3 act 6.
`COc1cccc2cc(C(=O)c3ccccc3)oc12` gave PolyA inh -40, proCasp7 act 10, AHR act -1 and proCasp3 act 4.
`C/C(=N/NC(=O)c1cccs1)c1cccs1` gave PolyA inh -8, proCasp7 act 3, AHR act 14 and proCasp3 act -1.
`O=C(O)c1ccccc1Cc1nc2cc(Cl)ccc2c(=O)[nH]1` gave PolyA inh -6, proCasp7 act 8, AHR act 1 and proCasp3 act -2.

Screening data deposited in PubChem by several laboratories.
